In the library only some 4.6% were active in any assay of this set; here they are far more common.
TAAR1 antag: human TAAR1 antagonism | CHO RD-HGA16 TAAR1, Fluo-8 calcium fluorescence, antagonist | Q96RJ0 | 360,000 compounds, 1.5% hits | AID 624466 | inhibition, % at 3 µM;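 active = inhibition above a per-plate cutoff, the mean inhibition of test compounds on that plate plus 3 SD, cut at about 49% in these data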
Target sequence (Q96RJ0 whole entry, looked up): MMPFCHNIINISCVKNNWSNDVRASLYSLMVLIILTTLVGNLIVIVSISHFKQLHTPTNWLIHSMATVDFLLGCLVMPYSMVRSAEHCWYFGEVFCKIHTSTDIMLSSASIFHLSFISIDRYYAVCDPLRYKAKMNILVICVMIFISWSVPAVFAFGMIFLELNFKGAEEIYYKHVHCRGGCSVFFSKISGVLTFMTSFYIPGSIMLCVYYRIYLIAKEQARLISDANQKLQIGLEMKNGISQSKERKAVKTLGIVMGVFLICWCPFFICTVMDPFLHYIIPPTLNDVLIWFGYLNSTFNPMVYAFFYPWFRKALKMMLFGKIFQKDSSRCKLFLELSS
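Material: CHO RD-HGA16 cells bearing hTAAR1; compound dosing: one-point dosing, 3 µM nominal final; schedule: dye loading 75 min at 37 °C, then 30 min room temperature; measured by: calcium fluorescence with Fluo-8; control set: vehicle and agonist controls; replication: n of 1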
OX1R antag-1: OX1R (human) antagonism; O43613; inhibition, % at 6.6 µM; 330,000 compounds, 1.8% hits; OX1R-expressing cells, FRET antagonist read-out; in the data active = inhibition mostly above about 38%, no sharp cut-off; inactive = mostly below about 40%
Target sequence (O43613 whole entry, looked up): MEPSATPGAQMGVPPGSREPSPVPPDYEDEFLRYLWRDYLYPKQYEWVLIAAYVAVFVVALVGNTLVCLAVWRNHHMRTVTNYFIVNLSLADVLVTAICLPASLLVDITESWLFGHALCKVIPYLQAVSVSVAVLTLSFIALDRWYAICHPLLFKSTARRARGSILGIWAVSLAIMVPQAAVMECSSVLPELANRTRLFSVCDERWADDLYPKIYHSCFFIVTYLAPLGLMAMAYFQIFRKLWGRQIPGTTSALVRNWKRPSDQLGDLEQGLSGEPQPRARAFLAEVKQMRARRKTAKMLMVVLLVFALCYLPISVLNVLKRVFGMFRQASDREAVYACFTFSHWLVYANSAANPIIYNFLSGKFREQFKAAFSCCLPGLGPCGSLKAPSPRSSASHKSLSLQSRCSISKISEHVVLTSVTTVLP
GPR7 antag: human neuropeptides B/W receptor 1 antagonism. P48145. GPR7-expressing cells, fluorescence antagonist assay. inhibition, % at 4.4 µM. 290,000 compounds, 1.1% hits. AID 1861; in the data active = inhibition above about 16%, passing the limit was not always enough;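 note: cells stimulated with the agonist NPW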
OX1R antag-2: blocks the human orexin 1 receptor. O43613. inhibition, % at 5 µM. CHO/OX1R cells, Fluo-8 calcium fluorescence, orexin A. AID 434989. 330,000 compounds, 0.43% hits;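 active = inhibition above its plate's threshold, mean inhibition of all tested compounds on the plate plus 3 SD, cut at about 37% in these data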
TAAR1 ag: agonists of human TAAR1. CHO RD-HGA16 TAAR1, Fluo-8 calcium fluorescence; vehicle wells 0%, saturating PEA agonist 100%. Q96RJ0. activation, % at 3 µM. 360,000 compounds, 0.99% hits. AID 624467;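 active = activation above the mean activation of all test compounds in the run plus 3 SD, cut at about 38% in these data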
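Test system: RD-HGA16 (CHO) cells co-expressing Gα16 and hTAAR1 / Benchmarks: DMSO vehicle as 0%, PEA at EC100 as 100% / Repeats: no replicates (n 1) / Measure: % activation from peak over basal fluorescence ratio, DMSO-to-PEA scaled / Timing: 17-24 h plating, Fluo-8 75 min 37 °C, 30 min RT / Technique: kinetic Fluo-8 calcium fluorescence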
CHO parental Ca: signal in parental CHO cells, OX1R antagonist counter-screen | parental CHO-K1, ATP-induced calcium, Fluo-8 fluorescence | AID 463079 | inhibition, % at 5.6 µM | 330,000 compounds, 0.63% hits;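 active = inhibition above that plate's mean sample inhibition plus 3 SD, cut at about 26% in these data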
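Assay system: parental CHO cells; Read-out basis: percent inhibition of ATP-evoked calcium rise, normalized to controls; Benchmarks: ATP and no-ATP DMSO wells; Compound dosing: single nominal dose of 5.6 µM per compound; Signal: Fluo-8 calcium dye fluorescence; Also added: ATP as calcium-mobilizing challenge; Repeats: singlicate.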
TAAR1 ag conf: human TAAR1 agonism, confirmed; shares compounds with TAAR1 ag; CHO RD-HGA16 TAAR1, Fluo-8 calcium fluorescence; scaled: DMSO 0%, maximal phenethylamine 100%; activation, % at 3 µM; 2,400 compounds, 82% hits; AID 651783;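 active = activation above a cutoff set at the run's mean compound activation plus 3 SD, cut at about 39% in these data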
Ga16 ag counter: nonselective agonist in parental cells, TAAR1 agonist counter-screen; shares compounds with TAAR1 ag; activation, % at 3 µM; AID 651787; 2,400 compounds, 50% hits; CHO-Ga16 parental, Fluo-8 calcium fluorescence; normalized to maximal ATP response, DMSO zero;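 active = activation above the run cutoff, the mean activation over all tested wells plus 3 SD, cut at about 12% in these data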
TAAR1 desensitize: counter-screen for human TAAR1 agonists: agonists that desensitize TAAR1; shares compounds with TAAR1 ag; CHO RD-HGA16 hTAAR1, Fluo-8 calcium, beta-PEA response inhibition; inhibition, % at 3 µM; 2,400 compounds, 46% hits;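 active = inhibition above the run cutoff, the mean inhibition of all test compounds plus 3 SD, cut at about 49% in these data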;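 note: beta-PEA stimulus applied at its EC80; loss of beta-PEA calcium signal after compound pretreatment read as receptor desensitization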
Ga16 antag count: counter-screen for TAAR1 agonists: nonselective Ga16 antagonists; 2,400 compounds, 39% hits; CHO-Ga16 ATP-induced calcium, Fluo-8 fluorescence; inhibition, % at 3 µM; shares compounds with TAAR1 ag; AID 651952;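 active = inhibition above the plate's mean compound inhibition plus 3 SD, computed per plate, cut at about 22% in these data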
Numbers stand for hits; i = inactive; nt = not tested or not shown.

SMILES	TAAR1 antag	OX1R antag-1	GPR7 antag	OX1R antag-2	TAAR1 ag	CHO parental Ca	TAAR1 ag conf	Ga16 ag counter	TAAR1 desensitize	Ga16 antag count
CCCCc1nnc2c(N(C)S(=O)(=O)c3ccc(C)cc3)nc3ccccc3n12	i	i	i	i	57	i	i	i	i	i
O=C(Nc1ccccc1)Nc1ccccc1Br	i	i	i	i	i	i	nt	nt	nt	nt
O=C(NCCN1C(=O)S/C(=C\c2cccnc2)C1=O)C1CC(=O)N(Cc2ccco2)C1 (stereo not given)	i	i	i	i	i	i	nt	nt	nt	nt
O=C(NCC1CCN(C(=O)C(=O)c2cc3ccccc3o2)CC1)c1cc(C(F)(F)F)cc(C(F)(F)F)c1	i	nt	nt	nt	i	nt	nt	nt	nt	nt
COc1cc(COCC(O)CN2CCc3ccccc3C2)cc(OC)c1OC (stereo not given)	i	i	i	i	i	i	nt	nt	nt	nt
CC(=O)c1cccc(S(=O)(=O)Nc2ccc3nc(C)sc3c2)c1	i	i	i	i	i	i	nt	nt	nt	nt
Cc1c(C(=O)N2CCc3ccccc3C2)oc2ccc(S(=O)(=O)N3CC(C)CC(C)C3)cc12 (stereo not given)	nt	i	i	i	nt	i	nt	i	nt	i
COc1ccc(/C=C/C(=O)NC(=S)NNC(=O)c2cccs2)cc1	73	i	i	i	100	i	69	51	50	41
CC(=O)c1c(C)[nH]c(C(=O)NCCc2cccc(C)c2)c1C	i	i	i	i	52	i	i	i	i	i
Cc1cc(/C=N/NC(N)=S)c(C)n1-c1cccc(Cl)c1	i	i	i	i	i	i	nt	nt	nt	nt
NC(N)=N/N=C/c1ccc(OCc2ccccc2Cl)cc1	i	i	i	i	50	i	87	55	70	61
C=CCNS(=O)(=O)c1ccc(N2C(=O)c3ccccc3C2=O)cc1	i	i	i	i	i	i	nt	nt	nt	nt
O=C1CCCCCN1CP(=O)(O)CN1CCCCCC1=O	i	i	i	i	i	i	nt	nt	nt	nt
CC(=O)c1cccc(N=Cc2c(O)c3ccccc3oc2=O)c1	i	i	i	i	i	i	nt	nt	nt	nt
Cc1ccc(OCC(=O)Nc2cccc(C)n2)c(C)c1	i	i	i	i	i	i	nt	nt	nt	nt
CC1Cn2c(nc(=O)c3c2NCN(CCc2ccccc2)C3)S1 (stereo not given)	i	i	i	i	53	i	46	i	i	i
COc1cccc(C2Nc3ccccc3C(=O)N2c2ccc(F)cc2)c1O (stereo not given)	i	i	i	i	i	i	nt	nt	nt	nt
Cc1ccc(-n2c(=O)cc(N3CCc4ccccc4C3)[nH]c2=O)cc1	i	i	i	i	87	i	i	i	i	i
Cc1ccc(N2CN(CCc3ccccc3)CNC2=S)cc1	60	i	i	i	73	i	90	i	81	i
COc1ccc(CCC(C)NCCc2ccc(Cl)cc2Cl)cc1 (stereo not given)	i	i	i	i	48	i	48	22	i	24
O=c1c(Cc2c(F)cccc2Cl)c(O)ccn1C1CC1	i	i	i	i	i	i	nt	nt	nt	nt
CCCc1c(-c2ccc(Cl)cc2)ncn1Cc1cccc(-c2ccccc2)c1	i	nt	nt	nt	i	nt	nt	nt	nt	nt
O=C(CCN1CCC(c2ccccc2)C1)c1ccc2c(c1)OCCO2 (stereo not given)	83	i	i	i	83	i	80	i	86	i
Cc1ccc(C)c(N2CN(CCC3=CCCCC3)CNC2=S)c1	i	i	i	i	59	i	53	i	59	i
Cc1cc(C)nc(Oc2ccc(Br)cc2Br)n1	i	i	i	i	i	i	nt	nt	nt	nt
SMILES	TAAR1 antag	OX1R antag-1	GPR7 antag	OX1R antag-2	TAAR1 ag	CHO parental Ca	TAAR1 ag conf	Ga16 ag counter	TAAR1 desensitize	Ga16 antag count
Cc1ccc(Cn2ncc3c(N4CCN(Cc5ccc(Cl)cc5)CC4)ncnc32)cc1	i	i	i	i	i	i	nt	nt	nt	nt
COc1ccccc1CCn1cnc(-c2ccc(Br)cc2)c1C(C)C	i	nt	nt	nt	45	nt	68	i	53	37
O=C1CCCCCN1C(=O)c1ccccc1	i	nt	nt	nt	i	nt	nt	nt	nt	nt
COc1cccc(CNC(=O)C(=O)N2CCC3(CC2)OCCN3S(=O)(=O)c2ccc(C)cc2)c1	i	i	nt	i	i	i	nt	nt	nt	nt
Cc1cc(NS(=O)(=O)c2ccc(NC(=S)Nc3ccc(Cl)cc3C)cc2)no1	i	i	i	i	i	i	nt	nt	nt	nt
CCOC(=O)c1csc(NC(=O)CSc2nnnn2-c2ccc(OC)cc2)n1	i	i	i	i	53	i	i	16	i	i
COc1ccc(-c2csc(NC(=O)c3cc(C)on3)c2C#N)cc1OC	i	i	i	i	46	i	i	i	i	i
COc1ccc(OC)c(C(c2nnnn2Cc2ccco2)N2CCN(C)CC2)c1 (stereo not given)	i	i	i	i	i	i	nt	nt	nt	nt
Nc1c(-c2n[nH]c(=S)n2-c2ccc(Cl)cc2Cl)cnn1-c1ccccc1	i	i	i	i	97	i	73	44	i	28
Fc1cc(F)c(C2SCCN2C(=S)Nc2cccc(C(F)(F)F)c2)c(F)c1 (stereo not given)	i	i	i	i	66	i	52	31	56	38
CC(O)c1nc2cc([N+](=O)[O-])ccc2n1Cc1ccccc1 (stereo not given)	i	i	i	i	i	i	nt	nt	nt	nt
CCOc1ccc([C@@H]2CC=C(C(=O)O)[C@H](c3ccc(F)cc3)N2S(=O)(=O)c2ccc(C)cc2)cc1	i	i	nt	i	i	i	nt	nt	nt	nt
COc1ccccc1C(=O)NNC(=S)NC(=O)c1cccs1	i	i	i	i	106	i	103	77	i	38
Cc1ccc(N2C(=O)C(Cl)=C(NCc3ccccc3)C2=O)c(C)c1	i	i	i	i	i	i	nt	nt	nt	nt
Cc1ccc(C)c(N2CCN(C(=O)c3cc4c(C)nc5ccccc5c4o3)CC2)c1	i	i	i	i	i	i	nt	nt	nt	nt
COc1ccc(S(=O)(=O)N2CCN(c3ncccn3)CC2)cc1[N+](=O)[O-]	i	i	i	i	94	i	i	i	i	i
